Measurements taken from ChEMBL document CHEMBL4261586, “Conjugation of a 5-nitrofuran-2-oyl moiety to aminoalkylimidazoles produces non-toxic nitrofurans that are efficacious in vitro and in vivo against multidrug-resistant Mycobacterium tuberculosis” (Eur J Med Chem, 2018).
In brackets after ≈: the same amount, converted by molar mass.

Columns and labels:
[1] = system: Mycobacterium tuberculosis; assay: Antimycobacterial activity against Mycobacterium tuberculosis H37Rv after 7 days by resazurin microtitre plate assay; assay type: functional; settings: 168 h
Method in brief: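 REMA in Middlebrook 7H9 with OADC. Three-week culture vortexed with glass beads, adjusted to 1.0 McFarland (about 3×10⁸ bacteria/mL) and diluted 20-fold. Final concentrations 1.6–200 via 2-fold dilutions; growth control plus 1% ([…] diluted) control. 7 days at 35 °C, then 0.01% resazurin for 18 h; fluorescence ex 520/em 590 nm. MIC taken where fluorescence plateaued or matched the 1% control (t-test).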

[2] = system: Enterococcus faecium; assay: Antibacterial activity against Enterococcus faecium assessed as diameter of inhibition zone after 18 hrs by Kirby-Bauer disk diffusion test; assay type: functional
[3] = system: Staphylococcus aureus; assay: Antibacterial activity against Staphylococcus aureus assessed as diameter of inhibition zone after 18 hrs by Kirby-Bauer disk diffusion test; assay type: functional
[4] = system: Klebsiella pneumoniae; assay: Antibacterial activity against Klebsiella pneumoniae assessed as diameter of inhibition zone measured after 18 hrs by Kirby-Bauer disk diffusion test; assay type: functional
[5] = system: Acinetobacter baumannii; assay: Antibacterial activity against Acinetobacter baumannii assessed as diameter of inhibition zone measured after 18 hrs by Kirby-Bauer disk diffusion test; assay type: functional
[6] = system: Pseudomonas aeruginosa; assay: Antibacterial activity against Pseudomonas aeruginosa assessed as diameter of inhibition zone measured after 18 hrs by Kirby-Bauer disk diffusion test; assay type: functional
[7] = system: Klebsiella aerogenes; assay: Antibacterial activity against Enterobacter aerogenes assessed as diameter of inhibition zone measured after 18 hrs by Kirby-Bauer disk diffusion test; assay type: functional
[8] = (§1) Toxicity in po dosed C57BL6 mouse assessed as lethality measured daily over 14 days of treatment; assay type: organism-based; settings: C57BL6, mouse, in vivo
Method in brief: (§2)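 Male C57BL6 mice (19.0–22.0 g), quarantined 14 days, 6 per dose group. Single oral gavage of Tween-80 suspension in water at 700–1100 mg/kg in 100 mg/kg steps; controls (7 mice) received 0.01% Tween-80. Lethality, time to death and clinical signs recorded daily for 14 days, then cervical dislocation and necropsy; heart, lung, liver, spleen and left kidney weights expressed relative to body weight. LD50 calculated by formula from dead/total counts.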

[9] = system: Mus musculus; assay: as §1; assay type: organism-based; settings: mouse, in vivo, 336 h; method in brief: as §2
[10] = system: Mus musculus; assay: Toxicity in C57BL6 mouse assessed as lethality at 1100 mg/kg, po measured daily over 14 days of treatment; assay type: organism-based; settings: in vivo, 336 h; method in brief: as §2
[11] = system: Mus musculus; assay: Toxicity in C57BL6 mouse assessed as lethality at 700 mg/kg, po measured daily over 14 days of treatment; assay type: organism-based; settings: in vivo, 336 h; method in brief: as §2
[12] = system: Mus musculus; assay: Toxicity in C57BL6 mouse assessed as body mass at 700 to 1100 mg/kg, po measured after 14 days (reference value: 22.9 +/- 0.32 g); assay type: organism-based; settings: in vivo, 336 h; method in brief: as §2
[13] = system: Mus musculus; assay: Toxicity in C57BL6 mouse assessed as heart mass quotient at 700 to 1100 mg/kg, po measured after 14 days relative to total body weight; assay type: organism-based; settings: in vivo, 336 h; method in brief: as §2
[14] = system: Mus musculus; assay: Toxicity in C57BL6 mouse assessed as lung mass quotient at 700 to 1100 mg/kg, po measured after 14 days relative to total body weight; assay type: organism-based; settings: in vivo, 336 h; method in brief: as §2
[15] = system: Mus musculus; assay: Toxicity in C57BL6 mouse assessed as liver mass quotient at 700 to 1100 mg/kg, po measured after 14 days relative to total body weight; assay type: organism-based; settings: in vivo, 336 h; method in brief: as §2
[16] = system: Mus musculus; assay: Toxicity in C57BL6 mouse assessed as spleen mass quotient at 700 to 1100 mg/kg, po measured after 14 days relative to total body weight; assay type: organism-based; settings: in vivo, 336 h; method in brief: as §2
[17] = system: Mus musculus; assay: Toxicity in C57BL6 mouse assessed as left kidney mass quotient at 700 to 1100 mg/kg, po measured after 14 days relative to total body weight; assay type: organism-based; settings: in vivo, 336 h; method in brief: as §2
[18] = system: Mus musculus; assay: Toxicity in C57BL6 mouse assessed as brain mass quotient at 700 to 1100 mg/kg, po measured after 14 days relative to total body weight; assay type: organism-based; settings: in vivo, 336 h
[19] = system: Mycobacterium tuberculosis; assay: Antitubercular activity against Mycobacterium tuberculosis H37Rv infected in C57BL/6 mouse assessed as lung mass index at 20 mg/kg, po administered via gavage over 42 days (excluding weekends) (reference value: 2.28 +/- 0.1); assay type: functional
[20] = system: Mycobacterium tuberculosis; assay: Antitubercular activity against Mycobacterium tuberculosis H37Rv infected in C57BL/6 mouse assessed as tubercular foci index at 20 mg/kg, po administered via gavage over 42 days (excluding weekends) (reference value: 23.6 +/- 0.09); assay type: functional
[21] = system: Mycobacterium tuberculosis; assay: Antitubercular activity against Mycobacterium tuberculosis H37Rv infected in C57BL/6 mouse assessed as colony forming units per lung mass unit at 20 mg/kg, po administered via gavage over 42 days (excluding weekends) (reference value: 169.1 +/- 11.83 x 10^3); assay type: functional

Cc1cnc(C)n1C1CCN(C(=O)c2ccc([N+](=O)[O-])o2)C1 (configuration not stated)
MIC [1]: 3.1 µg/mL (≈ 10.2 µM)

Cc1cnc(CCNC(=O)c2ccc([N+](=O)[O-])o2)n1C1CCCCCCC1
MIC [1]: 25 µg/mL (≈ 66.8 µM)

Cc1cnc(-c2ccccc2)n1CC1CCN(C(=O)c2ccc([N+](=O)[O-])o2)C1 (configuration not stated)
MIC [1]: 6.2 µg/mL (≈ 16.3 µM)

CCCn1c(C)cnc1C1CN(C(=O)c2ccc([N+](=O)[O-])o2)C1
MIC [1]: 1.6 µg/mL (≈ 5.03 µM) | diameter of the inhibition zone (DIZ) [2]: 0 mm | diameter of the inhibition zone (DIZ) [3]: 15 mm | diameter of the inhibition zone (DIZ) [4]: 0 mm | diameter of the inhibition zone (DIZ) [5]: 25 mm | diameter of the inhibition zone (DIZ) [6]: 0 mm | diameter of the inhibition zone (DIZ) [7]: 19 mm | LD50 at 336 h [8]: 900 mg/kg | LD16 [9]: 287.5 mg/kg | LD84 [9]: 1037.5 mg/kg | LD100 [9]: 1100 mg/kg | Activity [10]: Toxic | Activity [11]: Non-Toxic | Activity [12]: 22.32 g | fold change (FC) [13]: 0.34 | fold change (FC) [14]: 0.48 | fold change (FC) [15]: 4.49 | fold change (FC) [16]: 0.23 | fold change (FC) [17]: 0.39 | fold change (FC) [18]: 1.11 | Activity_index [19]: 1.62 | Activity_index [20]: 2.7 | Activity [21]: 85.9 ×10³ CFU

Cc1cnc(C)n1C1CCCN(C(=O)c2ccc([N+](=O)[O-])o2)C1 (configuration not stated)
MIC [1]: 100 µg/mL (≈ 314 µM)

Cc1cnc(CCNC(=O)c2ccc([N+](=O)[O-])o2)n1C1CCC1
MIC [1]: 6.2 µg/mL (≈ 19.5 µM)

COCCn1c(C)cnc1CC1CCN(C(=O)c2ccc([N+](=O)[O-])o2)CC1
MIC [1]: > 100 µg/mL

Cc1cnc(-c2cccnc2)n1CCC1CCN(C(=O)c2ccc([N+](=O)[O-])o2)CC1
MIC [1]: 100 µg/mL (≈ 244 µM)

Cc1cnc(CC2CCN(C(=O)c3ccc([N+](=O)[O-])o3)C2)n1CC1CC1 (configuration not stated)
MIC [1]: 6.2 µg/mL (≈ 17.3 µM)

Cc1cnc(C2CCCO2)n1CC1CCN(C(=O)c2ccc([N+](=O)[O-])o2)CC1 (configuration not stated)
MIC [1]: 50 µg/mL (≈ 129 µM)

Cc1cnc(Cc2ccccc2)n1CCNC(=O)c1ccc([N+](=O)[O-])o1
MIC [1]: 50 µg/mL (≈ 141 µM)

Cc1cnc(C)n1C1CCN(C(=O)c2ccc([N+](=O)[O-])o2)CC1
MIC [1]: > 100 µg/mL

O=C(O)c1cn(C2CC2)c2cc(N3CCNCC3)c(F)cc2c1=O [CIPROFLOXACIN]
diameter of the inhibition zone (DIZ) [2]: 25 mm | diameter of the inhibition zone (DIZ) [3]: 27 mm | diameter of the inhibition zone (DIZ) [4]: 26 mm | diameter of the inhibition zone (DIZ) [5]: 31 mm | diameter of the inhibition zone (DIZ) [7]: 26 mm

CC[C@@H](CO)NCCN[C@@H](CC)CO [ETHAMBUTOL]
Activity_index [19]: 1.61 | Activity_index [20]: 2.65 | Activity [21]: 85.32 ×10³ CFU
